# PKA-R2B activ – activators of human PKA-R2B complex; PKA-R2B holoenzyme dissociation, Cy5-IP20 fluorescence polarization; R2B truncated from residue 108, S112A mutant; 0% DMSO only, 100% 113 µM cGMP; 0.079% of 340,000 active; activation, % at 11.4 µM; P22694+P31323;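 active = activation above a cutoff set at the mean over all compounds plus 3 SD, cut at about 18% in these data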;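 note: higher means more holoenzyme dissociation and a rise in polarization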
# PKA-R1A activ – PKA-R1A complex activation; 0.083% of 340,000 active; P00514+P68181; activation, % at 11.4 µM; PKA-R1A dissociation, Cy5-IP20 fluorescence polarization; scaled: DMSO 0%, 113 µM cGMP 100%; AID 504707;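 active = percent activation above the mean of all tested compounds plus 3 SD, cut at about 19% in these data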;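 note: higher means more PKAc released from R1A so a rise in polarization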
# SIRT5 block – sirtuin-5 (human) deacylase inhibition. 1.1% of 330,000 active. inhibition, % at 15 µM. AID 652115. Purified SirT5, succinyl-peptide AMC, trypsin-coupled fluorescence. Q9NXA8; in the data active = inhibition above about 15%
# Target sequence (Q9NXA8 whole entry, looked up): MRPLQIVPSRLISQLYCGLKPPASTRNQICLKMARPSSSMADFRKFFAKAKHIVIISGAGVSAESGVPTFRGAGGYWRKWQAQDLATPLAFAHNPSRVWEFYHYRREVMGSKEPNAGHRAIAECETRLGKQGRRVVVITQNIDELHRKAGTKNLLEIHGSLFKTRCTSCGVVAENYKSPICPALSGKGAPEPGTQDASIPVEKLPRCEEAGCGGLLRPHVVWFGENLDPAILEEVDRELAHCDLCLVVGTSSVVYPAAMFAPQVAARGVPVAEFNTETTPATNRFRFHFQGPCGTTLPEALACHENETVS
# CRFBP-R2 block – antagonists of CRF-binding protein/CRF-R2 receptor complex; HEK293 CRF-R2/CRF-BP, CRF-induced calcium fluorescence; inhibition, % at 11.8 µM; 0.59% of 350,000 active;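 active = inhibition of the ligand-induced calcium signal above about 50% at the single tested concentration, limit read from the data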
# S100A4 MyoIIA – inhibitors of human S100A4 binding to myosin IIA peptide; P26447; S100A4/TAMRA-MyoIIA peptide fluorescence polarization; inhibition, % at 10.7 µM; 0.14% of 360,000 active;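 active = mean inhibition of at least 70% across replicates, with every replicate also reaching that level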
# Target sequence (P26447 whole entry, looked up): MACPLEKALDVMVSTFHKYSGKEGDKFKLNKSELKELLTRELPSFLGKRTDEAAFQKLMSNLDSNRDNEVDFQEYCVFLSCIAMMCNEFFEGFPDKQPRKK
#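 Material: human S100A4 monomer with TAMRA-labelled myosin IIA peptide; buffer or medium: HEPES pH 7.2 with CaCl2, KCl, NaCl, DTT, Triton; compound dosing: one concentration per compound; schedule: 5 min incubation before reading; benchmarks: neutral control DMSO, positive control TFP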
# Hits are given with their value; – = inactive; ? = inconclusive; · = no result shown; ! = a repeat was not active. An excerpt weighted towards active compounds, which were near 1.5% of everything screened.
SMILES,PKA-R2B activ,PKA-R1A activ,SIRT5 block,CRFBP-R2 block,S100A4 MyoIIA
CNC[C@@H]1OCCCC[C@@H](C)Oc2ccc(NS(=O)(=O)c3cccs3)cc2C(=O)N([C@H](C)CO)C[C@H]1C,·,·,–,·,101.4
Cc1ccc(NC(=O)COC(=O)CCC(=O)c2cccs2)c(C)c1,–,–,–,–,–
CNC(=O)C[C@H]1CC[C@H]2[C@@H](COc3ccc(NC(=O)Nc4ccccc4F)cc3C(=O)N2C)O1,·,·,–,·,–
C[C@@H]1CN([C@@H](C)CO)S(=O)(=O)c2ccc(-c3cccc(F)c3)cc2O[C@H]1CN(C)S(=O)(=O)c1ccccc1,·,·,–,·,–
Cc1ccc(C(=O)OC(C)CN2CCN(C)CC2)cc1 (stereo not drawn),–,–,22,–,–
C[C@@H]1CN([C@H](C)CO)S(=O)(=O)c2ccc(-c3cccc(F)c3)cc2O[C@H]1CN(C)S(=O)(=O)c1ccccc1,·,·,16.7,·,–
COC(=O)[C@H]1[C@H](CO)[C@H]2Cn3c(ccc(C4=CCCCC4)c3=O)[C@H]2N1C(=O)C1CCC1,·,·,–,·,–
O=[N+]([O-])c1ccc2[nH]c(=S)sc2c1,–,–,·,59,–
COc1ccccc1S(=O)(=O)N(C)C[C@@H]1Oc2cc(C#CCC(C)C)ccc2S(=O)(=O)N([C@@H](C)CO)C[C@H]1C,·,·,30,·,–
COc1cc(NC(=S)NCc2ccco2)cc(OC)c1,–,–,·,95.9,·
CCOC(=O)N1CCN(C(=O)CSc2ccc3nnc(-c4ccccn4)n3n2)CC1,–,–,16,–,–
CN(C)CCn1c(NCc2ccc3c(c2)OCO3)nc2ccccc21,–,–,30.5,–,–
Cc1ccc(C(=O)N2CCCC2)cc1S(=O)(=O)Nc1cccc(C)c1C,–,–,26,–,–
O=C(N/N=C/c1c[nH]c2ccccc12)c1ccccc1,–,–,100,–,–
O=S(=O)(NCc1ccccn1)c1cc(C(F)(F)F)ccc1Cl,–,–,–,–,–
O=C(C[C@H]1CC[C@@H](NS(=O)(=O)c2ccc(F)cc2)[C@H](CO)O1)NCCN1CCCCC1,·,·,–,·,–
CCOc1ccc(N(Cc2ccc(OC)cc2)C(=O)c2ccco2)cc1,–,–,–,–,–
CCc1ccc(CN(C)C(=O)C2CCC(=O)N(Cc3ccccn3)C2)cc1 (stereo not drawn),–,–,31.1,–,–
CN(C)CC(=O)N1[C@H](CO)[C@@H](c2ccccc2)C12CN(Cc1cc(F)ccc1F)C2,·,·,–,·,–
COC(=O)c1ccc(NC(=O)COC(=O)CSc2nc(C)cc(C)n2)cc1,–,–,·,52,·
COc1ccc(S(=O)(=O)N(C)C[C@H]2OCCCC[C@@H](C)Oc3ccc(NS(=O)(=O)c4ccc(Cl)cc4)cc3C(=O)N([C@@H](C)CO)C[C@H]2C)cc1,·,·,16,·,–
Nc1ccc(N=Nc2ccccc2)cc1[N+](=O)[O-],–,–,–,63,–
COc1ccc(S(=O)(=O)N(C)C[C@@H]2OCCCC[C@H](C)Oc3ccc(NS(=O)(=O)c4ccc(C)cc4)cc3C(=O)N([C@H](C)CO)C[C@H]2C)cc1,·,·,22,·,–
CC(C)S(=O)(=O)C1=NSC2=NC(=O)/C(=C\c3ccc(-c4cccc(C(=O)O)c4)o3)C(=N)N21,–,–,21,–,–
CCCC(=O)Nc1ccc2c(c1)C(=O)N(C)C[C@@H](OC)[C@H](C)CN(C(=O)c1ccccn1)[C@@H](C)CO2,·,·,–,·,–
SMILES,PKA-R2B activ,PKA-R1A activ,SIRT5 block,CRFBP-R2 block,S100A4 MyoIIA
COc1ccc(S(=O)(=O)N(C)C[C@@H]2OCCCC[C@H](C)Oc3ccc(NS(=O)(=O)c4ccc(C)cc4)cc3C(=O)N([C@@H](C)CO)C[C@H]2C)cc1,·,·,–,·,–
COc1ccc(S(=O)(=O)N(C)C[C@@H]2OCCCC[C@@H](C)Oc3ccc(NS(=O)(=O)c4ccc(Cl)cc4)cc3C(=O)N([C@H](C)CO)C[C@@H]2C)cc1,·,·,16,·,–
CCCC1=C(C(=O)OCC)C(c2cccnc2)n2nc(C)nc2N1 (stereo not drawn),–,–,–,114,–
C[C@H]1CN([C@@H](C)CO)S(=O)(=O)c2ccc(/C=C/c3ccccc3)cc2O[C@@H]1CN(C)C(=O)Nc1ccc(F)cc1,·,·,27.7,·,–
Cc1ccc2nc(Nc3nc(-c4ccccc4)cc(=O)[nH]3)nc(C)c2c1,–,–,·,–,·
Cc1cccc(S(=O)(=O)N2CCCCN3[C@H](C2)[C@H](c2ccc(-c4ccccc4)cc2)[C@@H]3CO)c1,·,·,–,·,–
COc1ccc(S(=O)(=O)N(C)C[C@@H]2OCCCC[C@H](C)Oc3ccc(NS(=O)(=O)c4ccc(C)cc4)cc3C(=O)N([C@H](C)CO)C[C@@H]2C)cc1,·,·,24,·,–
CC=Cc1ccc2n(c1=O)C[C@@H]1[C@@H](CO)[C@H](C(=O)NCCC)N(C(=O)CC)[C@H]21 (mixture of isomers),·,·,–,·,?
O=C(CN1CCOCC1)NCC[C@@H]1CC[C@@H](NC(=O)Cc2ccccn2)[C@@H](CO)O1,·,·,–,·,–
COc1cc(CCc2ccccc2)c(C(=O)O)c(O)c1C/C=C(/C)CCC=C(C)C,–,–,31.9,72.0,–
CCOc1ccc(CCNS(=O)(=O)c2cn(C)cn2)cc1OCC,–,–,33,–,–
COc1ccc(S(=O)(=O)N(C)C[C@H]2OCCCC[C@@H](C)Oc3ccc(NS(=O)(=O)c4cccs4)cc3C(=O)N([C@H](C)CO)C[C@H]2C)cc1,·,·,–,·,–
CO[C@@H]1CN(C)C(=O)c2ccc(NC(=O)NC(C)C)cc2OC[C@H](C)N(Cc2ccccc2)C[C@@H]1C,·,·,–,·,–
CCOc1ccc(NC(=O)COC(=O)Cc2ccsc2)cc1,–,–,20.3,–,–
CCCN(C)C[C@H]1Oc2cc(C#Cc3ccc(F)cc3)ccc2S(=O)(=O)N([C@H](C)CO)C[C@@H]1C,–,–,15!,–,–
CC(C)CC(=O)Nc1ccc(-c2nc3ccccc3c(=O)[nH]2)cc1,–,–,16,–,–
CCCNC(=O)N1[C@@H]2c3ccc(-c4cccc(F)c4)c(=O)n3C[C@H]1[C@H](CO)[C@H]2C(=O)NC1CCC1,·,·,–,·,–
C#Cc1ccc([C@H]2C=C(C(=O)N3CCOCC3)O[C@@H](OCCCCO)C2)cc1,·,·,–,·,–
COc1ccc2c3c(n(C)c2c1)[C@H](CO)NCC31CN(C(=O)Nc2ccc3c(c2)OCO3)C1,·,·,·,·,–
Cc1noc(C)c1NC(=O)Nc1ccc2c(c1)C(=O)N([C@H](C)CO)C[C@H](C)[C@@H](CN(C)S(=O)(=O)c1ccc(F)cc1)O2,–,–,–,70.5,–
COc1cccc(S(=O)(=O)N(C)C[C@@H]2Oc3cc(C#CCN(C)C)ccc3S(=O)(=O)N([C@H](C)CO)C[C@H]2C)c1,·,·,–,·,–
COc1ccc(S(=O)(=O)N(C)C[C@@H]2OCCCC[C@H](C)Oc3ccc(NS(=O)(=O)c4cccs4)cc3C(=O)N([C@@H](C)CO)C[C@H]2C)cc1,·,·,19,·,–

# Compound activity: PubChem BioAssay, several laboratories
